Assay [1] concerns HT-29. The experiment in a line: Induction of apoptosis in human HT-29 cells assessed as mitochondrial membrane depolarization after 5 mins by JC-1 dye-based fluorescence assay. It is filed as functional, cell-based. The method in brief: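 HT-29 (40 000 cells/well) treated with concentration series for 5 min at 37 °C, then JC-1 added for a further 10 min and washed. Red (560/590 nm) to green (485/520 nm) fluorescence ratio taken as ΔΨm; variable-slope fit for IC50; means ± SD, n = 4.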

Assay [2] concerns HT-29. Nature of the assay: Induction of apoptosis in human HT-29 cells after 24 hrs by annexin V-FLUOS/propidium iodide staining-based flow cytometry. It is filed as functional, cell-based. On the technique in general: In flow cytometry, cells or beads pass a laser one at a time.
For assay [3], the system named is HT-29. The experiment in a line: Increase in extracellular acidification rate in human HT-29 cells measured for 20 to 150 mins by time-resolved fluorescence assay relative to control. Type of assay: functional.
Assay [4] concerns HT-29. The experiment in a line: Increase in mitochondrial oxygen consumption in human HT-29 cells measured for 20 to 60 mins by time-resolved fluorescence assay. Type of assay: functional, cell-based. An outline of the steps: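 Oxygen-sensitive MitoXpress-Xtra probe in phenol red-free DMEM/F-12 on HT-29 seeded 80 000/well the day before; 10 min at 37 °C, compounds added, wells sealed with mineral oil. Time-resolved fluorescence at 37 °C, 90 s intervals for 150 min, background subtracted. Lifetime slope from 20 to 60 min taken relative to untreated cells; means ± SEM, n = 8.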

Assay [5] concerns MCF7. Nature of the assay: Antiproliferative activity against human MCF7 cells assessed as cellular DNA content after 96 hrs by CyQUANT NF fluorescence assay relative to control. It is filed as functional. The method in brief:
(§1)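 Cells seeded at 750 (HT-29), 250 (PC-3) or 900 (T84, MCF7) cells/well, treated next day with concentration series for 72 h (HT-29, PC-3) or 96 h (T84, MCF7). Relative cell number from cellular DNA content by fluorescent DNA-binding dye. Variable-slope fit; efficiency = maximal inhibition (100% − Bottom) vs untreated; IC50 relative to the compound's own maximal efficiency.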

For assay [6], the system named is T84. Nature of the assay: Antiproliferative activity against human T84 cells assessed as cellular DNA content after 96 hrs by CyQUANT NF fluorescence assay relative to control. It is filed as functional. The method in brief: as §1
Assay [7] concerns HT-29. The experiment in a line: Antiproliferative activity against human HT-29 cells assessed as cellular DNA content after 72 hrs by CyQUANT NF fluorescence assay relative to control. It is filed as functional. An outline of the steps:
as §1

The subject of assay [8] is MCF7. Nature of the assay: Antiproliferative activity against human MCF7 cells assessed as cellular DNA content after 96 hrs by CyQUANT NF fluorescence assay. Type of assay: functional, cell-based. The note with it: MCF7, 96 h. The method in brief: as §1
For assay [9], the system named is HT-29. Nature of the assay: Antiproliferative activity against human HT-29 cells assessed as cellular DNA content after 72 hrs by CyQUANT NF fluorescence assay. It is filed as functional, cell-based. The note with it: HT-29, 72 h. The method in brief: as §1
For assay [10], the system named is T84. Nature of the assay: Antiproliferative activity against human T84 cells assessed as cellular DNA content after 96 hrs by CyQUANT NF fluorescence assay. It is filed as functional, cell-based. The note with it: T84, 96 h. The method in brief: as §1
Assay [11] can be described thus: Antiproliferative activity against human PC3 cells assessed as cellular DNA content after 72 hrs by CyQUANT NF fluorescence assay relative to control. Type of assay: functional, PC-3. The method in brief:
as §1

A short description of assay [12]: Antiproliferative activity against human PC3 cells assessed as cellular DNA content after 72 hrs by CyQUANT NF fluorescence assay. The note with it: PC-3, 72 h. It is filed as functional, cell-based. An outline of the steps: as §1

Experimental findings from ChEMBL document CHEMBL3779787, “Amorfrutin C Induces Apoptosis and Inhibits Proliferation in Colon Cancer Cells through Targeting Mitochondria” (J Nat Prod, 2016) are described below.

In general, IC50 refers to the concentration at which inhibition is half-maximal.

Each structure is given as a SMILES string. Calls of active or inactive are those of the source. The calls are words filed in the database; no cut-off is given here.

Take `COc1c(CC=C(C)C)c(CCc2ccccc2)c(C(=O)O)c(OC)c1CC=C(C)C`: the result in the assay on HT-29 [1] and in the assay on HT-29 [2] was Active.
In the case of `CCCCCCC1C(=O)O[C@H](C)[C@H](NC(=O)c2cccc(NC=O)c2O)C(=O)O[C@@H](C)[C@@H]1OC(=O)CC(C)C` (stereo not given in full), the “fold change (FC)” value in the assay on HT-29 [3] is 7. Further, in the assay on HT-29 [4], the outcome was Active.
On to `O=c1[nH]cc(F)c(=O)[nH]1` [FLUOROURACIL], for which the Efficacy in the assay on MCF7 [5] turned out to be 80%; in the assay with T84 [6], 76%; in the assay with HT-29 [7] it was 68%; in assay [11] it was 80%. For the same compound, the 50% inhibitory concentration (IC50) in the assay on MCF7 [8] amounted to 900 nM; with HT-29 [9], 5300 nM; in the assay with T84 [10] it was 6200 nM; in assay [12], 4900 nM.
As to `N#CC(C#N)=NNc1cccc(Cl)c1` [CARBONYL CYANIDE M-CHLOROPHENYLHYDRAZONE], the “fold change (FC)” value in the assay on HT-29 [3] is listed as 3. Also, the result in the assay on HT-29 [4] was Active.
In the case of `COc1cc([C@@H]2c3cc4c(cc3[C@@H](O[C@@H]3O[C@@H]5CO[C@@H](C)O[C@H]5[C@H](O)[C@H]3O)[C@H]3COC(=O)[C@H]23)OCO4)cc(OC)c1O` [ETOPOSIDE], the Efficacy with MCF7 [5] stood at 78%; in the assay with T84 [6] it was 90%; with HT-29 [7] it was 97%; in assay [11] it was 84%. In addition, the IC50 came out at 800 nM in the assay with MCF7 [8], 2200 nM in the assay on HT-29 [9], 3000 nM in the assay with T84 [10] and 1100 nM in assay [12].
For `COC(=O)c1c(O)c(CC=C(C)C)c(OC)c(CC=C(C)C)c1CCc1ccccc1`, the outcome in the assay with HT-29 [1] and in the assay on HT-29 [2] was Active.
On to `COc1cc(CCc2ccccc2)c(C(=O)O)c(O)c1C/C=C(\C)CCC=C(C)C`, for which the Efficacy is listed as 94% in the assay with MCF7 [5], 99% with T84 [6], 98% in the assay with HT-29 [7] and 95% in assay [11]. Also, the half-maximal inhibitory concentration (IC50) in the assay on MCF7 [8] was 33000 nM; in the assay with HT-29 [9] it was 20000 nM; with T84 [10], 13000 nM; in [12] it was 32000 nM.
`CCc1c2c(nc3ccc(OC(=O)N4CCC(N5CCCCC5)CC4)cc13)-c1cc3c(c(=O)n1C2)COC(=O)[C@]3(O)CC` [IRINOTECAN]: the Efficacy is on record as 82% in the assay on MCF7 [5], 82% with T84 [6], 71% in the assay on HT-29 [7] and 76% in [11]. The IC50 in the assay on MCF7 [8] was found to be 900 nM; in the assay with HT-29 [9] it was 1900 nM; in the assay on T84 [10], 1200 nM; in assay [12] it was 800 nM.
